Laboratory results: ChEMBL document CHEMBL3758148, “4-Phenylpyridin-2-one Derivatives: A Novel Class of Positive Allosteric Modulator of the M1 Muscarinic Acetylcholine Receptor” (J Med Chem, 2016)
Calls of active or inactive are those of the source. The calls are words filed in the database; no cut-off is given here.

Experiments:
[1] = biological target: T1, Muscarinic acetylcholine receptor M1 (Homo sapiens) (UniProt P11229); experiment: Positive allosteric modulation of human muscarinic M1 receptor expressed in CHO Flp-In cells assessed as functional cooperativity with acetylcholine measured as IP1 accumulation upto 30 uM after 1 hr by HTRF method; assay type: cell-based
T1 sequence (whole entry): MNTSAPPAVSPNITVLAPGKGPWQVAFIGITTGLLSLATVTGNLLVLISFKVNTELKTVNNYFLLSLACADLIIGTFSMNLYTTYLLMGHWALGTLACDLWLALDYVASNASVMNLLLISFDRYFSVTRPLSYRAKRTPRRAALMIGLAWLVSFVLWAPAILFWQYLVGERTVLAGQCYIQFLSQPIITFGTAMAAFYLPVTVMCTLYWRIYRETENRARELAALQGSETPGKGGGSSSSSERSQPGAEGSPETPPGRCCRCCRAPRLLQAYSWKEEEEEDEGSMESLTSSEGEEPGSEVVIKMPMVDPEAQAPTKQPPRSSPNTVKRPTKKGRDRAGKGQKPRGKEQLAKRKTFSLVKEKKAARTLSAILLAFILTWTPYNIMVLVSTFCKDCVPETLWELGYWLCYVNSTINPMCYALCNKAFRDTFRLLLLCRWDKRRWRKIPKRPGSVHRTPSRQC
How it was run: (§1)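 Suspended Flp-In CHO cells stably expressing hM1, stimulated at 10⁶ cells/ml in HEPES buffer with 50 mM LiCl, pH 7.4, using increasing ACh with or without increasing modulator, 1 h at 37 °C, 5% CO2. IP1 read by HTRF (665/590 nm ratio). Curves fitted globally to the operational model of allosterism, with KB fixed from binding. Mean ± SEM, ≥3 experiments in duplicate.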

[2] = biological target: T1, Muscarinic acetylcholine receptor M1 (Homo sapiens); experiment: Displacement of [3H]NMS from human muscarinic M1 receptor expressed in CHO Flp-In cells after 1 hr by microbeta liquid scintillation counting-based radioligand binding assay; assay type: cell-based
How it was run: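 Intact adherent Flp-In CHO cells expressing hM1 (10⁴ cells/well), incubated with 0.2 nM [3H]NMS, varying ACh and modulator in HEPES-buffered saline pH 7.4 for 1 h at 37 °C. Washed with ice-cold 0.9% NaCl, then scintillation counted. Fitted to an allosteric ternary complex model with [3H]NMS KA 0.2 nM. Mean ± SEM, ≥3 experiments in duplicate.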

[3] = biological target: T1, Muscarinic acetylcholine receptor M1 (Homo sapiens); experiment: Positive allosteric modulation of human muscarinic M1 receptor expressed in CHO Flp-In cells assessed as functional cooperativity with acetylcholine measured as IP1 accumulation after 1 hr by HTRF method; assay type: cell-based; how it was run: as §1
[4] = biological target: T1, Muscarinic acetylcholine receptor M1 (Homo sapiens); experiment: Allosteric agonist activity at human muscarinic M1 receptor expressed in CHO Flp-In cells assessed as intrinsic activity measured as IP1 accumulation after 1 hr by HTRF method; assay type: functional, cell-based; how it was run: as §1

SMILES | Activity [1] | Kb [2] [µM] | pKb [2] | log(activity) [3] | Intrinsic activity [4] | log(IA) [4]
N#Cc1ccccc1COc1ccccc1-c1ccn([C@H]2CCCC[C@@H]2O)c(=O)c1 (racemic) | inactive | 42 | 4.38 | – | – | –
O=c1cc(-c2ccccc2OCc2ccc(Oc3ccccc3)cc2)ccn1[C@H]1CCCC[C@@H]1O (racemic) | inactive | 19 | 4.71 | – | – | –
O=c1cc(-c2ccccc2O)ccn1[C@H]1CCCC[C@@H]1O (racemic) | inactive | 79 | 4.1 | – | – | –
O=c1cc(-c2ccccc2OCc2ccc(-c3cnn(CC4CCCCC4)c3)cc2)ccn1[C@H]1CCCC[C@@H]1O (racemic) | inactive | 30 | 4.52 | – | – | –
O=c1cc(-c2ccccc2OCc2ccccc2C(F)(F)F)ccn1[C@H]1CCCC[C@@H]1O (racemic) | inactive | 33 | 4.48 | – | – | –
COc1ccccc1COc1ccccc1-c1ccn([C@H]2CCCC[C@@H]2O)c(=O)c1 (racemic) | inactive | 30 | 4.53 | – | – | –
O=c1cc(-c2ccccc2NCc2ccc(-c3ccncc3)cc2)ccn1[C@H]1CCCC[C@@H]1O (racemic) | inactive | 9.3 | 5.03 | – | – | –
COC(=O)c1ccc(COc2ccccc2-c2ccn([C@H]3CCCC[C@@H]3O)c(=O)c2)cc1 (racemic) | – | 87 | 4.06 | 0.96 | 0.54 | -0.26
O=c1cc(-c2ccccc2OCc2ccc(-c3cnn(CCO)c3)cc2)ccn1[C@H]1CCCC[C@@H]1O (racemic) | – | 37 | 4.43 | 2.49 | 0.77 | -0.11
O=c1cc(-c2ccccc2OCc2ccc(-c3cnn(C4CCCCC4)c3)cc2)ccn1[C@H]1CCCC[C@@H]1O (racemic) | – | 2 | 5.67 | 0.63 | 0.51 | -0.29
O=c1cc(-c2ccccc2NCc2ccc(-c3cncnc3)cc2)ccn1[C@H]1CCCC[C@@H]1O (racemic) | – | – | 3.86 | 0.68 | 1.1 | 0.04
O=c1cc(-c2ccccc2OCc2ccc(Br)cc2)ccn1[C@H]1CCCC[C@@H]1O (racemic) | inactive | 58 | 4.24 | – | – | –
COc1cccc(COc2ccccc2-c2ccn([C@H]3CCCC[C@@H]3O)c(=O)c2)c1 (racemic) | – | 65 | 4.19 | 0.84 | 1.45 | 0.16
Cn1cc(-c2ccc(CNc3ccccc3-c3ccn([C@H]4CCCC[C@@H]4O)c(=O)c3)cc2)cn1 (racemic) | – | 66 | 4.18 | 1.44 | 0.44 | -0.36
NC(=O)c1cccc(COc2ccccc2-c2ccn([C@H]3CCCC[C@@H]3O)c(=O)c2)c1 (racemic) | – | 91 | 4.04 | 0.87 | – | -3
NC(=O)c1ccc(COc2ccccc2-c2ccn([C@H]3CCCC[C@@H]3O)c(=O)c2)cc1 (racemic) | – | 22 | 4.66 | 2.36 | 0.89 | 0.05
O=c1cc(-c2ccccc2NCc2ccc(-c3ccccc3)cc2)ccn1[C@H]1CCCC[C@@H]1O (racemic) | inactive | 69 | 4.16 | – | – | –

SMILES | Activity [1] | Kb [2] [µM] | pKb [2] | log(activity) [3] | Intrinsic activity [4] | log(IA) [4]
O=c1cc(-c2ccccc2OCc2ccc(Br)cc2F)ccn1[C@H]1CCCC[C@@H]1O (racemic) | inactive | 18 | 4.75 | – | – | –
O=c1cc(-c2ccccc2OCc2ccc(-c3cnn(Cc4ccccc4)c3)cc2)ccn1[C@H]1CCCC[C@@H]1O (racemic) | inactive | 21 | 4.68 | – | – | –
Nc1ccccc1-c1ccn([C@H]2CCCC[C@@H]2O)c(=O)c1 (racemic) | inactive | – | 3.86 | – | – | –
O=c1cc(-c2ccccc2OCc2ccc(-c3ccccc3)cc2)ccn1[C@H]1CCCC[C@@H]1O (racemic) | – | 10 | 4.99 | 1.09 | 1.38 | 0.14
O=c1cc(-c2ccccc2OCc2ccc(C(F)(F)F)cc2)ccn1[C@H]1CCCC[C@@H]1O (racemic) | – | 36 | 4.44 | 0.4 | 0.77 | -0.11
O=c1cc(-c2ccccc2OCc2cccc(F)c2)ccn1[C@H]1CCCC[C@@H]1O (racemic) | – | 41 | 4.38 | 0.85 | 0.78 | -0.11
O=c1cc(-c2ccccc2OCc2cccc(C(F)(F)F)c2)ccn1[C@H]1CCCC[C@@H]1O (racemic) | – | 30 | 4.53 | 0 | 1.02 | 0.01
O=c1cc(-c2ccccc2NCc2ccc(Br)cc2)ccn1[C@H]1CCCC[C@@H]1O (racemic) | inactive | 45 | 4.35 | – | – | –
O=c1cc(-c2ccccc2OCc2ccc(F)cc2)ccn1[C@H]1CCCC[C@@H]1O (racemic) | – | 60 | 4.22 | 1.15 | 1 | 0
COc1ccc(COc2ccccc2-c2ccn([C@H]3CCCC[C@@H]3O)c(=O)c2)cc1 (racemic) | – | 52 | 4.28 | 0.8 | 0.08 | -1.1
O=c1cc(-c2ccccc2OCc2ccccc2F)ccn1[C@H]1CCCC[C@@H]1O (racemic) | – | 30 | 4.52 | 0.62 | 0.44 | -0.36
O=c1cc(-c2ccccc2OCc2ccc(-c3cnn(CC4CC4)c3)cc2)ccn1[C@H]1CCCC[C@@H]1O (racemic) | – | 7 | 5.13 | 0.58 | – | -3
Cn1cc(-c2ccc(COc3ccccc3-c3ccn([C@H]4CCCC[C@@H]4O)c(=O)c3)cn2)cn1 (racemic) | – | 32 | 4.5 | 2.15 | – | -3
CC(C)n1cc(-c2ccc(COc3ccccc3-c3ccn([C@H]4CCCC[C@@H]4O)c(=O)c3)cc2)cn1 (racemic) | – | 27 | 4.57 | 1.93 | 0.47 | -0.33
O=c1cc(-c2ccccc2OCc2ccc(-c3cn[nH]c3)cc2)ccn1[C@H]1CCCC[C@@H]1O (racemic) | – | 28 | 4.56 | 0.68 | 1.1 | 0.04
Cn1cc(-c2ccc(COc3ccccc3-c3cc(=O)n([C@H]4CCCC[C@@H]4O)cn3)cc2)cn1 (racemic) | – | 13 | 4.88 | 2.75 | 2.51 | 0.4
O=c1cc(-c2ccccc2OCc2ccc(-c3ncco3)cc2)ccn1[C@H]1CCCC[C@@H]1O (racemic) | – | 28 | 4.56 | 1.61 | 0.57 | -0.24
